# Test results: PubChem BioAssay AID1381 (University of Pittsburgh Molecular Library Screening Center, 2008)
# Hit rate of the full screen: of about 220,000 compounds, about 1,000 (0.45%) were called active.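 Rule for the calls: active = plate z-score of nuclear minus cytoplasmic receptor signal below a set negative limit, without overly bright fluorescence or cell loss (cut at about -3.5 in these data, passing the limit was not always enough); inactive = the rest, inconclusive results apart.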 What follows is part of a selection rich in actives, with near analogues and random picks from the rest.
# Experiment: inhibitors of GR-EGFP nuclear translocation, primary screen, dynein cargo transport inhibitor project, imaging, high-content, 3617.4 mouse cells (AID 1381)
# Details: stimulated with dexamethasone, 1 µM
# Outline: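 Medium: Induction medium lacking tetracycline, stripped serum | Probe or stimulus: 1.0 µM final dexamethasone stimulus | Schedule: 48 h induction, then 1 h compound, then 30 min agonist, 37 °C | Signal: Automated 10x imaging of fixed Hoechst-stained cells | Evaluation: Per-cell GR-EGFP intensity, nucleus versus surrounding cytoplasmic ring, well-averaged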
# [1] = measured here: cell count per field, at 50 µM
# [2] = measured here: cytoplasmic GR-EGFP intensity, at 50 µM, stronger effect = higher value
# [3] = measured here: nuclear GR-EGFP intensity, at 50 µM, stronger effect = lower value
# [4] = measured here: cell count per field, at 20 µM
# [5] = measured here: cytoplasmic GR-EGFP intensity, at 20 µM, stronger effect = higher value
# [6] = measured here: nuclear GR-EGFP intensity, at 20 µM, stronger effect = lower value
Compound,"z-score (at 50 µM, stronger effect = lower value)",z-score [1],z-score [2],z-score [3],"z-score (at 20 µM, stronger effect = lower value)",z-score [4],z-score [5],z-score [6]
Cc1ccc(-c2cc(C(=O)NCC3CCCO3)c3ccccc3n2)o1 (stereo unspecified),-4.29 (active),0.456,0.668,-1.96,,,,
O=C1/C(=C\c2cccnc2)CN(Cc2ccccc2)C/C1=C\c1cccnc1,,,,,-3.59 (active),-0.00204,0.672,-2.16
CCOc1cc(N2CCOCC2)c(OCC)cc1NC(=O)C1=NN(c2cccc(C)c2)C(=O)CC1,,,,,0.424 (inactive),0.873,-0.249,-0.0907
CCOc1ccc(Br)cc1S(=O)(=O)Nc1cccc(S(=O)(=O)N(CC)CC)c1,,,,,-0.331 (inactive),0.488,-0.167,-0.464
Cc1cc(C)c2c3c(sc2n1)C(c1ccccc1)C(C#N)=C(N)O3 (stereo unspecified),-4.27 (active),2.33,1.49,-2.28,,,,
O=C(Nc1cccc([N+](=O)[O-])c1)Nc1ccc(Cl)cn1,,,,,0.686 (inactive),-0.334,-0.0491,0.778
C/C(N)=C(/C#N)C(=O)COC(=O)c1cc(-c2cccc(Br)c2)nc2ccccc12,,,,,0.554 (inactive),-0.985,-0.242,0.468
CCOC(=O)CN(Cc1ccc(OC)c(OC)c1)S(=O)(=O)c1ccc(OC)cc1,,,,,-0.369 (inactive),0.666,-0.0278,0.0349
COC(=O)/C=C\C(=O)Nc1cccc([N+](=O)[O-])c1,,,,,-4.05 (active),-0.741,1.08,-2.26
Cc1ccc(CN2CCN(Cc3ccc(OCCO)cc3)CC2CCO)o1 (stereo unspecified),,,,,0.361 (inactive),0.953,-0.289,-0.03
COc1ccc(Cl)cc1CSc1ncn[nH]1,,,,,1 (inactive),-0.49,-0.24,0.812
C/C(=N\NC(=O)c1nc(C)cc(C)n1)c1ccccc1,,,,,1.7 (inactive),-1.78,0.199,1.06
Cc1ccc(NC(=O)CN(C)Cc2ccc(F)cc2)c([N+](=O)[O-])c1,,,,,-0.244 (inactive),-0.235,-0.22,-0.284
Cn1cnnc1SCC(=O)NNC(=O)COc1ccc(Br)cc1,,,,,0.431 (inactive),0.453,-0.218,-0.126
Clc1ccc(CN2CCN(/N=C/c3cccnc3)CC2)cc1,,,,,-0.266 (inactive),0.201,-0.295,-0.167
COc1ccc(CN(Cc2ccc(OC)cc2)C(=O)c2cccs2)cc1,,,,,-0.594 (inactive),0.82,-0.256,-0.492
O=c1[nH][nH]c(=O)c2cc(N3CCCC3)ccc12,,,,,-0.37 (inactive),0.302,-0.256,0.0156
CCOC(=O)c1cnc2[nH]c3ccccc3n2c1=O,,,,,-0.506 (inactive),-0.246,0.0235,-0.197
CCCc1nc2oc3c(=O)[nH]cnc3c2c2c1COC(C)(C)C2,,,,,-0.456 (inactive),0.775,-0.274,-0.288
COC(=O)c1cc(C(=O)N(Cc2ccccc2)c2ccccn2)cc([N+](=O)[O-])c1,,,,,-0.154 (inactive),-0.0688,-0.223,-0.31
COc1cccc(-c2ccc(SCC(=O)N3CCN(c4ccccc4)CC3)nn2)c1,,,,,1.32 (inactive),-1.03,-0.273,1.04
CC(=O)c1cc(C#N)c(SCC(=O)Nc2nccs2)nc1C,,,,,0.633 (inactive),-0.767,-0.205,1

Compound,"z-score (at 50 µM, stronger effect = lower value)",z-score [1],z-score [2],z-score [3],"z-score (at 20 µM, stronger effect = lower value)",z-score [4],z-score [5],z-score [6]
COCCN(CCOC)C(=S)Nc1ccccc1Cl,,,,,-0.23 (inactive),0.546,0.025,-0.44
O=C(Nn1c(SCc2ccc([N+](=O)[O-])cc2)nc2ccccc2c1=O)c1ccc(F)cc1,,,,,-0.621 (inactive),3.84,-0.327,-0.596
CC(=O)Nc1ccc(S(=O)(=O)NCC(=O)OCc2cc(=O)oc3ccc4ccccc4c23)cc1,,,,,0.304 (inactive),-0.781,-0.141,-0.169
CCCCCCc1cc2cc(-c3nnc(-c4cccc(OC)c4)o3)c(=O)oc2cc1O,-2.6 (inactive),-0.146,22.1,2.79,,,,
CSc1nc2c(c(=O)[nH]1)C(c1cccc(Cl)c1Cl)CC(=O)N2 (stereo unspecified),,,,,-0.956 (inactive),0.453,-0.232,-0.546
COc1ccc(Cl)cc1-n1c(C)cc(C(=O)OCC(=O)N2CC(=O)Nc3ccccc32)c1C,,,,,-0.945 (inactive),0.925,-0.291,-0.693
Nn1cnnc1N/N=C/c1cc([N+](=O)[O-])c(Cl)cc1Cl,,,,,0.859 (inactive),-0.348,0.536,0.371
CCCN(c1ccc(C)cc1)c1nc(=O)c2cccnc2s1,,,,,0.0477 (inactive),0.0213,-0.295,0.0592
O=C(c1cccs1)N1CCN(C(=O)N2CCOCC2)CC1,,,,,-0.705 (inactive),0.766,-0.299,-0.226
O=C(/C=C/c1cnc2ccccc2n1)NC1CCCCCC1,,,,,0.072 (inactive),-0.372,-0.262,-0.0867
CCNC(=S)Nc1ccc(OC(F)(F)F)cc1,,,,,-0.827 (inactive),0.129,-0.313,0.232
CCN(CC)c1ccc2oc(=O)c(C)nc2c1,-4.98 (active),0.102,1.35,-2.69,,,,
OCC(CO)(CO)NCc1ccc(-c2ccccc2)cc1,,,,,-0.998 (inactive),0.791,-0.231,-0.299
C[C@@H](NC(=O)OC(C)(C)C)c1nnc(S(=O)(=O)Cc2ccccc2)o1,,,,,-5.36 (active),0.73,1.44,-2.38
O=C(CCl)N(Cc1cccc([N+](=O)[O-])c1)c1cccc(Cl)c1,,,,,-4.69 (active),-1.23,2.38,-2.48
CCN(CC)c1ccc2cc(C(=O)O)c(=O)oc2c1,,,,,0.513 (inactive),-0.14,-0.259,0.0952
O=C(CSc1nnc(-c2cccnc2)n1Cc1ccco1)c1ccc(Cl)cc1,,,,,-0.358 (inactive),-0.0648,-0.209,-0.055
Cc1ccc2nc(C)c3c(c2c1)N(c1ccccc1)CC3,,,,,-0.838 (inactive),0.0751,-0.205,-0.482
O=C(NCCCN1CCCCC1)c1ccc2c(c1)NC(=O)C(N1CCOCC1)S2 (stereo unspecified),,,,,0.104 (inactive),-0.224,-0.224,-0.851
CN(CCc1ccccn1)C(=O)CCC1CCCN(Cc2ccccc2OC(F)F)C1 (stereo unspecified),,,,,-0.0542 (inactive),0.0326,-0.306,0.247
Nc1ccccc1Sc1ccc(C(F)(F)F)cc1[N+](=O)[O-],,,,,-0.595 (inactive),0.488,-0.213,-0.319
CCc1c(SCCC(=O)O)nc2ccccc2c1C,,,,,-0.704 (inactive),0.903,-0.252,-0.0559
